The list is not random: actives were taken first. Their share in the collection is about 2%.
UHRF1 binding: blocks human UHRF1 binding to methylated DNA; UHRF1 binding to methylated oligo, TR-FRET; inhibition, % at 4.4 µM; AID 687016; 0.75% of 370,000 active; Q96T88; in the data active = inhibition above about 21%;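 note: UHRF1 SRA domain binding a hemimethylated CpG hairpin DNA probe; 0% = median of test compound wells and 100% = reference inhibitor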
TDP2 inh: TDP2 (human) inhibition, absorbance primary screen | O95551 | recombinant TDP2, T5PNP hydrolysis, p-nitrophenol absorbance 415 nm | inhibition, % at 12.8 µM | 0.34% of 370,000 active;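 active = inhibition above the mean of all tested compounds plus 3 SD, set per campaign, cut at about 25% in these data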;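 note: 0% = DMSO with enzyme and 100% = buffer with substrate but no TDP2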
Target sequence (O95551 whole entry, looked up): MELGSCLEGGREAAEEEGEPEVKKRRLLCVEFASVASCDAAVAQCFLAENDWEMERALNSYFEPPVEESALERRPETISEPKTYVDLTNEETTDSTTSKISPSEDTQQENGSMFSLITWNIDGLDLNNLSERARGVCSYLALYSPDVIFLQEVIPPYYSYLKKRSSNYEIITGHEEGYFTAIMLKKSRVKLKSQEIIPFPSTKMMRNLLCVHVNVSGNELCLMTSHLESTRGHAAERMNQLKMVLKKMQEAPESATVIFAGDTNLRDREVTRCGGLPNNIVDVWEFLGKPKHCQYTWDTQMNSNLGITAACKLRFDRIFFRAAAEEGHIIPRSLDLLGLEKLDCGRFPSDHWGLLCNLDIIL
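System – recombinant human TDP2 · Amount – 120 nM TDP2 per well · Buffer or medium – Mg2+-containing Tris-HCl buffer, pH 7.5 · Reagent – T5PNP substrate, 5 mM · Dosing – 12.8 µM single point, 1% DMSO · Incubation – 2 h at 37 °C · Measured by – epi absorbance · Read-out basis – percent inhibition · Benchmarks – high control without enzyme, low control DMSO plus TDP2 · Repeats – singlicate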
ASAP1 GAP inh: inhibitors of human ASAP1 ArfGAP activity. ASAP1-stimulated ARF1 GTP hydrolysis, GDP FP detection. inhibition, % at 16.5 µM. Q9ULH1. 0.19% of 360,000 active. AID 624377; in the data active = inhibition above about 25%;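 note: 0% = vehicle with enzyme and substrate and 100% = no enzyme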
ARFGAP1 inhibitor: inhibits rat ARF GTPase activating protein 1 | Q62848 | inhibition, % at 16.5 µM | 0.26% of 360,000 active | Arfgap1-stimulated ARF1 GTP hydrolysis, GDP FP detection;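 active = inhibition above a per-plate limit, mean inhibition of low control wells plus 3 SD, cut at about 25% in these data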;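 note: 0% = DMSO wells with enzyme and 100% = wells lacking Arfgap1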
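Material: rat Arfgap1 catalytic domain, aa 1-136; also added: human ARF1(Δ1-17)-GTP substrate; compound dosing: one concentration, 16.5 µM, DMSO 1.26%; incubation: GTP hydrolysis reaction 2 h at 25 °C; measured by: Tracer-displacement fluorescence polarization with EDTA stop, 620/688 nm; evaluation: % inhibition from polarization; repeats: one replicate per compound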
MBD2 DNA inh: inhibitors of human MBD2 binding to methylated oligonucleotide; TR-FRET; 0.31% of 370,000 active; inhibition, % at 4.4 µM; Q9UBB5; in the data active = inhibition above about 13%
Target sequence (Q9UBB5 whole entry, looked up): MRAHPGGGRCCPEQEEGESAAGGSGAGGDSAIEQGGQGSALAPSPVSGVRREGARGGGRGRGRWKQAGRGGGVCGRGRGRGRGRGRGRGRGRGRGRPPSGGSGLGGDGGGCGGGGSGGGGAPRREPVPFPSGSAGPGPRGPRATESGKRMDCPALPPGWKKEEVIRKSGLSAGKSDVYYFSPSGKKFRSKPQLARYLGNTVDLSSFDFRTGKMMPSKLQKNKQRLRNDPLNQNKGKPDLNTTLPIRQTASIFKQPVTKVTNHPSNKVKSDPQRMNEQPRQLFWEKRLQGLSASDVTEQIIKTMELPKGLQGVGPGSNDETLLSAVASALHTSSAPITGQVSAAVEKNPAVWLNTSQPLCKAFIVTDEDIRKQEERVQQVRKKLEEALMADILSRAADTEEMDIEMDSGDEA
LEDGF integ inh: blocks HIV-1 LEDGF/p75-dependent DNA integration; inhibition, % at 3.7 µM; AID 743269; 0.64% of 370,000 active; TR-FRET IN-LEDGF/p75 DNA integration, Eu/Cy5;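 active = inhibition above the screen-wide mean plus 3 SD, cut at about 13% in these data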;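 note: signal is the Cy5 over europium emission ratio at 671 and 618 nm; 0% = plate median of compound wells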
IN multimer act: counter-screen for LEDGF/p75 integration inhibitors: HIV-1 integrase multimerization activators. TR-FRET HIV-1 integrase multimerization, biochemical. 17% of 2,000 active. shares compounds with LEDGF integ inh. activation, % at 7.7 µM. AID 1053131; in the data active = activation above about 8.9%
TR-FRET interf: optically interferes with TR-FRET readout in LEDGF counter-screen. shares compounds with LEDGF integ inh. TR-FRET optical interference counterscreen, HIV-1 IN multimerization. inhibition, % at 7.7 µM. 2,000 tested, under 10 active;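 active = inhibition above the mean over all tested compounds plus 3 SD, which no compound reached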;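 note: 0% = integrase with antibodies and DMSO and 100% = antibodies without integrase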
LEDGF integ conf: confirmation of HIV-1 LEDGF/p75-dependent integration inhibitors; shares compounds with LEDGF integ inh; inhibition, % at 3.7 µM; 36% of 2,000 active; TR-FRET LEDGF/p75-dependent HIV-1 integration, biochemical; in the data active = inhibition above about 14%
The depositor's hits bear a star; / = not tested or not shown.

SMILES	UHRF1 binding	TDP2 inh	ASAP1 GAP inh	ARFGAP1 inhibitor	MBD2 DNA inh	LEDGF integ inh	IN multimer act	TR-FRET interf	LEDGF integ conf
CCSc1nc2[nH]ncc2c(=O)[nH]1	-0.3	8.1	-6.5	0.2	-1.4	-1.2	/	/	/
Nc1cccc(Nc2ccccc2)c1	-3.1	-17.2	11.4	9.0	-4.0	5.1	/	/	/
CCCn1nc2cc(C(=O)NCc3ccc(OC(F)(F)F)cc3)ccc2c1OCC	-0.4	-8.5	7.8	4.4	-0.1	-0.4	/	/	/
CN(C)c1ccc(NC2=C([N+](=O)[O-])CS(=O)(=O)C2)cc1	-3.1	4.3	3.7	2.4	-8.5	24.3*	6.8	-34.1	1.3
Cc1ccc(NC(=O)CSc2nnc(-c3ccco3)c(-c3ccco3)n2)cc1	7.9	20.2	3.8	-3.5	-0.2	24.9*	2.4	-12.2	28.4*
N#Cc1ccc(C(=O)N(Cc2ccccc2)c2ccccc2)cc1	-0.1	-5.4	5.4	-7.7	-3.4	13.9*	-2.1	10.7	-4.0
COc1ccc2c(c1)C(c1ccc(C)o1)=NNC(c1ccccc1)=N2	-2.6	1.5	6.7	-6.6	-4.0	-4.5	/	/	/
O=C(/C=C/c1ccc(Cl)c(Cl)c1)NC1=NCCS1	4.6	-5.6	-11.6	-1.2	8.9	28.5*	0.7	-3.4	6.3
Cn1c(=O)c2c(nc(SCc3ccc(C(=O)O)cc3)n2C)n(C)c1=O	0.4	-6.3	-4.8	0.5	-3.7	14.1*	-2.6	13.0	7.9
Cc1cccc(NC(=O)CCS(=O)(=O)c2ccccc2)c1C	1.9	-5.0	/	/	1.4	-1.7	/	/	/
COc1ccc(C(=O)CSc2nnc(-c3ccco3)c(-c3ccco3)n2)cc1	3.0	11.4	-6.6	11.4	2.6	15.3*	13.2*	-47.4	41.5*
N#Cc1ccc(/C=C2\CC3(OC(=O)C4CCCC4)CCCN2C3)cc1 (centres undefined)	-2.0	0.9	/	/	0.9	-2.0	/	/	/
CN(CCc1ccccc1)C(=O)c1ccc(NC(=O)Cc2cccc(NC(=O)C3CCN(C(=O)C4CCCCC4)CC3)c2)cc1	-2.2	-10.7	13.9	3.8	-5.2	3.2	/	/	/
C[C@@H]1CN([C@@H](C)CO)C(=O)c2cc(Br)cnc2O[C@H]1CN(C)C(=O)C1CCCCC1	-3.0	0.1	-2.4	-1.2	-4.0	-1.5	/	/	/
CC(=C/c1ccco1)/C=N/NC(=O)Cc1cccn1C	5.0	-1.7	7.8	-4.3	1.9	20.9*	-1.3	4.7	9.8
COCCN(CCOC)Cc1c(O)ccc2c1O/C(=C\c1ccco1)C2=O	25.2*	9.3	-11.3	10.3	1.6	41.1*	23.8*	-84.2	22.3*
O=C(CCCCC(=O)NCCCc1ccccc1)NCCCc1ccccc1	-1.6	-9.1	-5.7	-18.0	3.8	0.8	/	/	/
CC(C)C(C(=O)Nc1ccc2c(c1)OCO2)N1C(=O)c2ccccc2C1=O (centres undefined)	-1.3	3.4	2.4	-2.5	-0.6	3.6	/	/	/
C[C@H](NC(N)=O)C(=O)Nc1ccc(N2CCOCC2)c(S(=O)(=O)Nc2ccc(Cl)cc2)c1	-0.7	3.2	11.8	-11.7	2.2	0.2	/	/	/
COc1cccc(NC(=O)CSc2nnc(-c3ccco3)c(-c3ccco3)n2)c1	14.4	8.8	-4.6	-7.3	2.0	24.6*	8.3	-29.7	38.8*
Cc1ccccc1N1CCN(C(=O)[C@@H]2CCCN2C2=NS(=O)(=O)c3ccccc32)CC1	6.5	6.6	3.8	10.9	-0.4	0.9	/	/	/
Cc1ccc(Nc2ccc(N)cc2S(=O)(=O)O)cc1	3.4	0.7	-4.2	-4.1	-0.8	19.3*	10.1*	-36.0	2.2
Cc1cc(=O)oc2cc(NC(=O)CC3(CC(=O)O)CCCC3)ccc12	-2.4	17.4	-3.2	-0.2	-6.8	21.3*	-1.5	5.3	2.5
OC[C@H]1CC[C@@H]2O[C@H](CCc3ccc(-c4ccc(F)cc4)cc3)[C@H](n3cc(C4CC4)nn3)C[C@@H]2O1	4.4	0.2	/	/	5.9	5.7	/	/	/
Cc1ccc(-c2c(NC(=O)C3CC3)nc3ncccn23)cc1	-2.7	5.8	/	/	-1.6	-0.1	/	/	/
SMILES	UHRF1 binding	TDP2 inh	ASAP1 GAP inh	ARFGAP1 inhibitor	MBD2 DNA inh	LEDGF integ inh	IN multimer act	TR-FRET interf	LEDGF integ conf
CN(Cc1ccccc1F)C(=O)C1CCCN(c2ncccn2)C1 (centres undefined)	0.7	6.1	/	/	4.8	-0.3	/	/	/
C(=N\Nc1nc2ccccc2s1)/c1cccs1	-0.5	-1.1	18.9	6.2	1.6	1.1	/	/	/
Cc1nc2ccc(C(=O)OCc3nnc(-c4ccc(Br)cc4)o3)cc2nc1C	-1.8	13.2	-13.7	-12.0	2.3	1.1	/	/	/
CCCC(=O)Nc1ccc2oc(=O)ccc2c1	1.0	-1.3	2.0	4.4	1.6	34.5*	-0.9	4.3	0.1
CCCC1CCC2(CC1)CCC2OC(=S)Nc1ccc(N(C)C)cc1 (centres undefined)	-2.6	1.7	/	/	-6.8	-0.6	/	/	/
CCn1c(SCC(=O)Nc2cc(C)on2)nnc1-c1ccc(S(=O)(=O)N2CCN(C)CC2)cc1	-0.2	13.1	5.4	3.4	-2.3	17.6*	-0.4	2.2	-0.8
O=C(Nc1ccc2nsnc2c1)N1CCCCC1	-3.0	5.3	-3.0	-1.8	-6.0	1.7	/	/	/
O=C(COC(=O)C1CCN(S(=O)(=O)c2ccc3c(c2)OCCO3)CC1)NC1CCS(=O)(=O)C1 (centres undefined)	1.2	-2.6	3.0	6.6	1.2	81.0*	-0.2	1.3	1.4
Cc1ccc2c(c1)c(=O)c1c3n2CCN(C(=O)CCl)C3CC1 (centres undefined)	-4.5	21.1	2.4	1.1	-8.6	14.2*	15.0*	-53.6	48.6*
Cc1ccc(NC(=O)N2C3CCCC2CC(NC(=O)C2CC2)C3)cc1 (centres undefined)	2.4	9.5	-9.7	10.7	-2.6	4.6	/	/	/
C[C@H]1[C@@H](NC(=O)C2CCC2)CC[C@@]23CCCN2C(=O)CCC[C@@H]13	1.1	9.1	/	/	-4.3	9.6	/	/	/
Oc1ccc(/C=N/Nc2cc(N3CCOCC3)nc(N3CCOCC3)n2)cc1	11.3	-7.6	1.1	-7.7	0.3	6.3	/	/	/
Oc1cccc(/C=N/NC(=S)Nc2cccnc2)c1O	-7.8	1.6	6.5	0.9	4.6	33.4*	21.1*	-106.0	29.8*
CCC(=O)Oc1ccc2c(c1)O/C(=C\c1ccco1)C2=O	20.5	-6.2	-3.8	-4.3	5.5	25.4*	7.1	-35.7	10.3
O=C(NCCCN1CCCC1=O)c1cc2nc(-c3ccco3)cc(C(F)(F)F)n2n1	-1.5	-6.8	-14.0	-10.2	-1.5	19.5*	-0.6	3.2	5.5

Assay outcomes: PubChem BioAssay, The Scripps Research Institute Molecular Screening Center
